Measurements published in ChEMBL document CHEMBL5230144, “Synthesis and Biological Evaluation of Celastrol Derivatives with Improved Cytotoxic Selectivity and Antitumor Activities” (J Nat Prod, 2021).

What was measured:
A549 = assay: cells; conditions: Homo sapiens, A549, 48 h
MCF7 = assay: cells; conditions: Homo sapiens, MCF7, 48 h
MDA-MB-231 = assay: cells; conditions: Homo sapiens, MDA-MB-231, 48 h
KB = assay: cells; conditions: Homo sapiens, 48 h
[1] = biological target: Heat shock protein HSP 90-beta/Hsp90 co-chaperone Cdc37 (Homo sapiens, UniProt P08238+Q16543); assay: Disruption of His-tagged full length HSP90 (unknown origin)/GST-tagged Cdc37 (unknown origin) at 50 uM measured after 1 hr by HTRF method; assay type: protein-complex assay
Method in brief: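 HTRF in PBS with […], pH 7.3: His-tagged full-length Hsp90 and GST-tagged Cdc37 (each 250 nM final) with compound, 37 °C for 1 h. Anti-GST-Cryptate and anti-6His-XL665 then added for 0.5 h at 37 °C. Time-resolved fluorescence read at ex 320 nm, em 665/620 nm; ratio (665/620) × 10 000.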

[2] = Cytotoxicity against human mesenchymal bone marrow stem cells measured after 48 hrs by MTT assay; assay type: toxicity, cell-based

Compound | IC50 (A549) [nM] | IC50 (MCF7) [nM] | IC50 (MDA-MB-231) [nM] | IC50 (KB) [nM] | inhibition [1] [%] | IC50 at 48 h [2] [nM]
CC1=C(O)C(=O)C=C2C1=CC=C1[C@@]2(C)CC[C@@]2(C)[C@@H]3C[C@](C)(C(=O)OCCC(C)C)CC[C@]3(C)CC[C@]12C | 4200 | 2000 | 1100 | 1900 | 87.8 | –
C#CCOC(=O)[C@]1(C)CC[C@]2(C)CC[C@]3(C)C4=CC=C5C(=CC(=O)C(OC(=O)N6CCCCC6)=C5C)[C@]4(C)CC[C@@]3(C)[C@@H]2C1 | – | – | 100 | – | – | 2400
C#CCOC(=O)[C@]1(C)CC[C@]2(C)CC[C@]3(C)C4=CC=C5C(=CC(=O)C(OC(=O)N6CCN(c7ccccc7)CC6)=C5C)[C@]4(C)CC[C@@]3(C)[C@@H]2C1 | – | – | 200 | – | – | 1800
C#CCOC(=O)[C@]1(C)CC[C@]2(C)CC[C@]3(C)C4=CC=C5C(=CC(=O)C(OC(=O)/C=C/c6ccccc6F)=C5C)[C@]4(C)CC[C@@]3(C)[C@@H]2C1 | – | – | 300 | – | – | 1400
COCCCOC(=O)[C@]1(C)CC[C@]2(C)CC[C@]3(C)C4=CC=C5C(=CC(=O)C(O)=C5C)[C@]4(C)CC[C@@]3(C)[C@@H]2C1 | 1000 | 600 | 400 | 600 | 88.8 | –
C#CCOC(=O)[C@]1(C)CC[C@]2(C)CC[C@]3(C)C4=CC=C5C(=CC(=O)C(OC(=O)N(c6ccccc6)c6ccccc6)=C5C)[C@]4(C)CC[C@@]3(C)[C@@H]2C1 | – | – | 200 | – | – | 3100
CC1=C(O)C(=O)C=C2C1=CC=C1[C@@]2(C)CC[C@@]2(C)[C@@H]3C[C@](C)(C(=O)OCCBr)CC[C@]3(C)CC[C@]12C | 1600 | 1100 | 100 | 1000 | 86.3 | –
C#CCOC(=O)[C@]1(C)CC[C@]2(C)CC[C@]3(C)C4=CC=C5C(=CC(=O)C(OC(=O)N6CCN(c7cccc(OC)c7)CC6)=C5C)[C@]4(C)CC[C@@]3(C)[C@@H]2C1 | – | – | 300 | – | – | 1800
C#CCOC(=O)[C@]1(C)CC[C@]2(C)CC[C@]3(C)C4=CC=C5C(=CC(=O)C(OC(=O)/C=C/C)=C5C)[C@]4(C)CC[C@@]3(C)[C@@H]2C1 | – | – | 500 | – | – | 3000
C#CCOC(=O)[C@]1(C)CC[C@]2(C)CC[C@]3(C)C4=CC=C5C(=CC(=O)C(OC(=O)N6CCN(c7ccccc7Cl)CC6)=C5C)[C@]4(C)CC[C@@]3(C)[C@@H]2C1 | – | – | 200 | – | – | 1900
C#CCOC(=O)[C@]1(C)CC[C@]2(C)CC[C@]3(C)C4=CC=C5C(=CC(=O)C(OC(=O)C(=C)C)=C5C)[C@]4(C)CC[C@@]3(C)[C@@H]2C1 | – | – | 400 | – | – | 2400
C=CCOC(=O)[C@]1(C)CC[C@]2(C)CC[C@]3(C)C4=CC=C5C(=CC(=O)C(O)=C5C)[C@]4(C)CC[C@@]3(C)[C@@H]2C1 | 800 | 400 | 800 | 300 | 89.9 | –
C#CCOC(=O)[C@]1(C)CC[C@]2(C)CC[C@]3(C)C4=CC=C5C(=CC(=O)C(OC(=O)N(CC)CC)=C5C)[C@]4(C)CC[C@@]3(C)[C@@H]2C1 | – | – | 300 | – | – | 3200
C#CCOC(=O)[C@]1(C)CC[C@]2(C)CC[C@]3(C)C4=CC=C5C(=CC(=O)C(OC(C)=O)=C5C)[C@]4(C)CC[C@@]3(C)[C@@H]2C1 | – | – | 500 | – | – | 2400
C#CCOC(=O)[C@]1(C)CC[C@]2(C)CC[C@]3(C)C4=CC=C5C(=CC(=O)C(OC(=O)N(CCCC)CCCC)=C5C)[C@]4(C)CC[C@@]3(C)[C@@H]2C1 | – | – | 100 | – | – | 1200
C#CCOC(=O)[C@]1(C)CC[C@]2(C)CC[C@]3(C)C4=CC=C5C(=CC(=O)C(OC(=O)c6ccc(Br)cc6)=C5C)[C@]4(C)CC[C@@]3(C)[C@@H]2C1 | – | – | 300 | – | – | 2200
C#CCOC(=O)[C@]1(C)CC[C@]2(C)CC[C@]3(C)C4=CC=C5C(=CC(=O)C(OC(=O)N6CCCC6)=C5C)[C@]4(C)CC[C@@]3(C)[C@@H]2C1 | – | – | 200 | – | – | 2700
C#CCOC(=O)[C@]1(C)CC[C@]2(C)CC[C@]3(C)C4=CC=C5C(=CC(=O)C(OC(=O)N6c7ccccc7C=Cc7ccccc76)=C5C)[C@]4(C)CC[C@@]3(C)[C@@H]2C1 | – | – | 200 | – | – | 2200

Compound | IC50 (A549) [nM] | IC50 (MCF7) [nM] | IC50 (MDA-MB-231) [nM] | IC50 (KB) [nM] | inhibition [1] [%] | IC50 at 48 h [2] [nM]
C#CCOC(=O)[C@]1(C)CC[C@]2(C)CC[C@]3(C)C4=CC=C5C(=CC(=O)C(OC(=O)N(C)CCC)=C5C)[C@]4(C)CC[C@@]3(C)[C@@H]2C1 | – | – | 300 | – | – | 900
CC1=C(O)C(=O)C=C2C1=CC=C1[C@@]2(C)CC[C@@]2(C)[C@@H]3C[C@](C)(C(=O)OCCCl)CC[C@]3(C)CC[C@]12C | 6300 | 1800 | 800 | 1900 | 87 | –
C#CCOC(=O)[C@]1(C)CC[C@]2(C)CC[C@]3(C)C4=CC=C5C(=CC(=O)C(OC(=O)c6ccc(F)cc6)=C5C)[C@]4(C)CC[C@@]3(C)[C@@H]2C1 | – | – | 400 | – | – | 2000
C#CCOC(=O)[C@]1(C)CC[C@]2(C)CC[C@]3(C)C4=CC=C5C(=CC(=O)C(OC(=O)N6c7ccccc7Sc7ccccc76)=C5C)[C@]4(C)CC[C@@]3(C)[C@@H]2C1 | – | – | 200 | – | – | 2900
C#CCOC(=O)[C@]1(C)CC[C@]2(C)CC[C@]3(C)C4=CC=C5C(=CC(=O)C(OC(=O)N6c7ccccc7CCc7ccccc76)=C5C)[C@]4(C)CC[C@@]3(C)[C@@H]2C1 | – | – | 300 | – | – | 1000
C#CCOC(=O)[C@]1(C)CC[C@]2(C)CC[C@]3(C)C4=CC=C5C(=CC(=O)C(OC(=O)/C=C/c6cccc(Cl)c6)=C5C)[C@]4(C)CC[C@@]3(C)[C@@H]2C1 | – | – | 300 | – | – | 2000
C#CCOC(=O)[C@]1(C)CC[C@]2(C)CC[C@]3(C)C4=CC=C5C(=CC(=O)C(OC(=O)N(C)CC)=C5C)[C@]4(C)CC[C@@]3(C)[C@@H]2C1 | – | – | 300 | – | – | 3000
C#CCOC(=O)[C@]1(C)CC[C@]2(C)CC[C@]3(C)C4=CC=C5C(=CC(=O)C(OC(=O)/C=C/c6ccccc6)=C5C)[C@]4(C)CC[C@@]3(C)[C@@H]2C1 | – | – | 500 | – | – | 2800
CCCCOC(=O)[C@]1(C)CC[C@]2(C)CC[C@]3(C)C4=CC=C5C(=CC(=O)C(O)=C5C)[C@]4(C)CC[C@@]3(C)[C@@H]2C1 | 1300 | 600 | 900 | 600 | 86 | –
C#CCOC(=O)[C@]1(C)CC[C@]2(C)CC[C@]3(C)C4=CC=C5C(=CC(=O)C(OC(=O)N6CCN(c7ccc(Cl)cc7)CC6)=C5C)[C@]4(C)CC[C@@]3(C)[C@@H]2C1 | – | – | 200 | – | – | 1600
C#CCOC(=O)[C@]1(C)CC[C@]2(C)CC[C@]3(C)C4=CC=C5C(=CC(=O)C(OC(=O)N6CCN(c7ccccc7OC)CC6)=C5C)[C@]4(C)CC[C@@]3(C)[C@@H]2C1 | – | – | 300 | – | – | 1800
C#CCOC(=O)[C@]1(C)CC[C@]2(C)CC[C@]3(C)C4=CC=C5C(=CC(=O)C(OC(=O)N(CCC)CCC)=C5C)[C@]4(C)CC[C@@]3(C)[C@@H]2C1 | – | – | 300 | – | – | 900
C#CCOC(=O)[C@]1(C)CC[C@]2(C)CC[C@]3(C)C4=CC=C5C(=CC(=O)C(OC(=O)/C=C/c6cccc(C)c6)=C5C)[C@]4(C)CC[C@@]3(C)[C@@H]2C1 | – | – | 400 | – | – | 2900
C#CCOC(=O)[C@]1(C)CC[C@]2(C)CC[C@]3(C)C4=CC=C5C(=CC(=O)C(OC(=O)CCC)=C5C)[C@]4(C)CC[C@@]3(C)[C@@H]2C1 | – | – | 400 | – | – | 2600
C#CCOC(=O)[C@]1(C)CC[C@]2(C)CC[C@]3(C)C4=CC=C5C(=CC(=O)C(OC(=O)N(C)C)=C5C)[C@]4(C)CC[C@@]3(C)[C@@H]2C1 | – | – | 200 | – | – | 2000
C#CCOC(=O)[C@]1(C)CC[C@]2(C)CC[C@]3(C)C4=CC=C5C(=CC(=O)C(OC(=O)N(C)CCCC)=C5C)[C@]4(C)CC[C@@]3(C)[C@@H]2C1 | – | – | 300 | – | – | 1000
C#CCOC(=O)[C@]1(C)CC[C@]2(C)CC[C@]3(C)C4=CC=C5C(=CC(=O)C(OC(=O)C=C)=C5C)[C@]4(C)CC[C@@]3(C)[C@@H]2C1 | – | – | 700 | – | – | 3700
C#CCOC(=O)[C@]1(C)CC[C@]2(C)CC[C@]3(C)C4=CC=C5C(=CC(=O)C(OC(=O)N6CCN(C)CC6)=C5C)[C@]4(C)CC[C@@]3(C)[C@@H]2C1 | – | – | 300 | – | – | 2000
